Screens: PubChem, The Scripps Research Institute Molecular Screening Center
Only some compounds are listed: those with a hit (about 2.3% of all), similar ones and a draw of the others.
TAAR1 antag – antagonists of human TAAR1. CHO RD-HGA16 TAAR1, Fluo-8 calcium fluorescence, antagonist. inhibition, % at 3 µM. 360,000 tested, 1.5% active. Q96RJ0. AID 624466;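 active = inhibition above a per-plate cutoff, the mean inhibition of test compounds on that plate plus 3 SD, cut at about 49% in these data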;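 also: 0% = DMSO plus EC80 beta-PEA response and 100% = DMSO alone without agonist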
Target sequence (Q96RJ0 whole entry, looked up): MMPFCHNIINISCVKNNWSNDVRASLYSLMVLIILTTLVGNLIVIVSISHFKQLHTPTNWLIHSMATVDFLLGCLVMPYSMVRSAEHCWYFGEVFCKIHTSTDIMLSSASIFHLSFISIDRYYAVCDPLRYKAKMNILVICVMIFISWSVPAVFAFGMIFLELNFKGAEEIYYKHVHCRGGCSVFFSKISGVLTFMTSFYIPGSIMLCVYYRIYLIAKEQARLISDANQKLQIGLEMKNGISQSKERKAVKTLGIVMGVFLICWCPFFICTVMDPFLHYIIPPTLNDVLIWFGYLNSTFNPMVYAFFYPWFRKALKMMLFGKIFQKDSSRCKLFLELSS
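Assay system: CHO-derived RD-HGA16 cells stably expressing human TAAR1 plus Gα16. Timing: 140 s kinetic read after compound, 140 s after agonist. Technique: kinetic Fluo-8 calcium fluorescence measurement. Measure: % inhibition of agonist calcium response.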
V1R ag counter – counter-screen for oxytocin receptor agonists: human V1a receptor agonists. P37288. activation, % at 3 µM. CHO-V1R cells, Fluo-8 calcium fluorescence, agonist mode; 0% DMSO, 100% 3 nM vasopressin. 320,000 tested, 0.25% active. AID 2797;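 active = activation above the mean activation of all tested compounds plus 3 SD, per screening run, cut at about 20% in these data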;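 also: signal is peak over basal fluorescence ratio across a 100 second FLIPR read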
OXTR ag – agonists of human oxytocin receptor; P30559; CHO-OTR cells, Fluo-8 calcium fluorescence; normalized: DMSO 0%, oxytocin 100%; activation, % at 3 µM; 320,000 tested, 0.32% active;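 active = activation above the mean of all tested compounds plus 3 SD, cutoff set per screening run, cut at about 20% in these data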;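 also: peak over basal fluorescence ratio from a 100 s FLIPR kinetic read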
OXTR potentiator – human OXTR potentiation | P30559 | CHO-OTR cells, Fluo-8 calcium fluorescence, potentiator mode; 0% = oxytocin EC15, 100% = EC100 | activation, % at 3 µM | 320,000 tested, 0.061% active | AID 2445;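 active = activation above that plate's cutoff, the mean activation of tested compounds plus 3 SD, cut at about 6.6% in these data, passing the limit was not always enough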;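 also: 100% uses oxytocin at 75 nM as the full agonist control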
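System: human OTR in CHO cells / Also added: sub-maximal oxytocin, roughly EC15 / Control set: EC15 oxytocin low, 75 nM oxytocin high / Schedule: 6 min compound pre-incubation at room temperature, 100 s kinetic read / Compound: single-point 3.0 µM / Replication: singlicate / Technique: Fluo-8 calcium dye fluorescence / Read-out basis: % activation of max/min ratio relative to oxytocin controls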
TAAR1 agonist – human TAAR1 agonism | Q96RJ0 | CHO RD-HGA16 TAAR1, Fluo-8 calcium fluorescence; vehicle wells 0%, saturating PEA agonist 100% | activation, % at 3 µM | 360,000 tested, 0.99% active | AID 624467;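 active = activation above the mean activation of all test compounds in the run plus 3 SD, cut at about 38% in these data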
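System: CHO RD-HGA16 cells carrying human TAAR1 plus Gα16; Incubation: 17-24 h seeding, 75 min 37 °C dye, 30 min RT; Measured by: Fluo-8 fluorescence, 5 s baseline then 140 s kinetic read; Control set: DMSO and PEA EC100; Replication: single well for each compound.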
The depositor's hits bear a star.

Screening O=S(=O)(NCc1ccccc1)c1cccc2cccnc12 returned TAAR1 antag 6, V1R ag counter 0, OXTR ag -2, OXTR potentiator -3 and TAAR1 agonist 0.
For COc1cccc(CN(C)C(=O)c2cc(-c3ccc(OC)c(OC)c3)nc3ccccc23)c1 the results were TAAR1 antag 51* and TAAR1 agonist 3.
For OC(CCCN1CCCCC1)(c1ccccc1)c1ccc(C(F)(F)F)cc1 (centres undefined) the results were TAAR1 antag -14 and TAAR1 agonist 14.
O=C(CCNC(=O)c1ccc(Br)cc1)NNC(=O)c1ccccc1 was read as TAAR1 antag -11, V1R ag counter 1, OXTR ag 1, OXTR potentiator 5 and TAAR1 agonist 40*.
C[C@H](CO)N1C[C@H](C)[C@@H](CN(C)CC2CC2)Oc2c(NC(=O)C3CC3)cccc2C1=O was read as TAAR1 antag -5 and TAAR1 agonist 7.
Cc1ccc(C(=O)NNC2=NC(C)(C)Cc3ccccc32)cc1 was read as TAAR1 antag 0, V1R ag counter -2, OXTR ag -2, OXTR potentiator -3 and TAAR1 agonist 0.
CCN(CCNC(=O)C1CCN(Cc2nc(-c3cccc(Cl)c3)oc2C)CC1)c1ccccc1 was read as TAAR1 antag -3, V1R ag counter 15, OXTR ag 18, OXTR potentiator -18 and TAAR1 agonist 39*.
For COc1c(C)cccc1C(=O)Nc1ccc(N2CCN(C(=O)c3ccccc3C)CC2)cc1 the results were TAAR1 antag 55*, V1R ag counter 5, OXTR ag 0, OXTR potentiator -4 and TAAR1 agonist 11.
Screening O=c1c2ccc([N+](=O)[O-])cc2ncn1CCOc1ccc(Cl)cc1 returned TAAR1 antag 64*, V1R ag counter 0, OXTR ag -1, OXTR potentiator -4 and TAAR1 agonist 21.
`CCNC(=O)c1ccccc1-c1nc(-c2ccccc2OC)no1` gave TAAR1 antag -3, V1R ag counter 1, OXTR ag -1, OXTR potentiator 1 and TAAR1 agonist 4.
COc1ccc(C(=O)NNC(=O)C(=O)NC(C)c2ccccc2)cc1OC (centres undefined) was read as TAAR1 antag 5, V1R ag counter 0, OXTR ag -1, OXTR potentiator 5 and TAAR1 agonist -2.
Screening Cn1cccc1C1Nc2ccccc2NC2=C1C(=O)CC(C)(C)C2 (centres undefined) returned TAAR1 antag 56*, V1R ag counter 1, OXTR ag 0, OXTR potentiator -3 and TAAR1 agonist 16.
Screening C[C@H](CO)N1C[C@H](C)[C@@H](CN(C)C(=O)Nc2ccc(C(F)(F)F)cc2)Oc2c(NC(=O)Nc3ccc(C(F)(F)F)cc3)cccc2C1=O returned TAAR1 antag 58*, V1R ag counter 5, OXTR ag 3, OXTR potentiator 0 and TAAR1 agonist 10.
Screening Cc1ccc(-c2cc(C(=O)Nc3ccncc3)c3ccccc3n2)cc1 returned TAAR1 antag 6, V1R ag counter 0, OXTR ag -1, OXTR potentiator -6 and TAAR1 agonist 2.
Screening O=C(N/N=C/c1ccc2c(c1)OCO2)c1ccc(COc2cccc3cccnc23)cc1 returned TAAR1 antag 49*, V1R ag counter -1, OXTR ag 3, OXTR potentiator -15 and TAAR1 agonist 15.
`COc1cc(NC(=O)c2cc3cccc(OC)c3o2)cc(C(=O)Nc2cccc(C(F)(F)F)c2)c1` gave TAAR1 antag 87*, V1R ag counter 4, OXTR ag 1, OXTR potentiator -23 and TAAR1 agonist 21.
CCc1cc(OCCCCNCc2ccccc2)ccc1Cl was read as TAAR1 antag 25, V1R ag counter 5, OXTR ag 15, OXTR potentiator -7 and TAAR1 agonist 42*.
Cc1cc(NC(=O)OC(C)(C)C)c(-n2nnnc2C(C(=O)c2ccc3c(c2)OCO3)N2CCN(c3ccccn3)CC2)cc1C (centres undefined) was read as TAAR1 antag -7 and TAAR1 agonist -1.
Cc1cnc(NC(=O)c2cccs2)s1 was read as TAAR1 antag -5, V1R ag counter 1, OXTR ag 0, OXTR potentiator -9 and TAAR1 agonist -2.
Screening CCc1c(-c2cccc(OC)c2)ncn1CCc1ccccc1OC returned TAAR1 antag -11 and TAAR1 agonist 13.
COCCCNCCCCOc1ccc(Br)cc1C was read as TAAR1 antag -7, V1R ag counter 4, OXTR ag 11, OXTR potentiator -8 and TAAR1 agonist 41*.
O=C(CCN1C(=O)C2CCCCC2C1=O)Nc1nc(-c2ccc(F)c(F)c2)cs1 (centres undefined) was read as TAAR1 antag 38, V1R ag counter 4, OXTR ag 3, OXTR potentiator -10 and TAAR1 agonist 16.
CCCCc1ccc(NC(=O)CSC2=NN3CCCC(=O)N=C3S2)cc1 was read as TAAR1 antag -17, V1R ag counter 7, OXTR ag 3, OXTR potentiator -9 and TAAR1 agonist 0.
Screening CN(C(=O)/C=C/c1ccccc1)C1CCCCC1 returned TAAR1 antag -5, V1R ag counter -1, OXTR ag -1, OXTR potentiator -2 and TAAR1 agonist 7.
Screening COC(=O)c1ccc2nc(-c3ccco3)c(Cc3ccc(OC)cc3C)n2c1 returned TAAR1 antag -17 and TAAR1 agonist 0.
`Cc1ccc(CNC(=O)C2COc3ccccc3O2)cc1` (centres undefined) gave TAAR1 antag -16, V1R ag counter -1, OXTR ag -2, OXTR potentiator -8 and TAAR1 agonist 1.
For O=C(NCc1cccc(Cl)c1)c1cccc2c(-c3cccnc3)coc12 the results were TAAR1 antag 55* and TAAR1 agonist 6.
`CSC1=NSC2=NC(=O)/C(=C\c3cccs3)C(=N)N12` gave TAAR1 antag 2, V1R ag counter 1, OXTR ag 2, OXTR potentiator -4 and TAAR1 agonist 4.
For O=C(N/N=C/c1cccnc1)c1cccc(NC(=O)c2cccc(Br)c2)c1 the results were TAAR1 antag 51*, V1R ag counter 4, OXTR ag 1, OXTR potentiator -13 and TAAR1 agonist 15.
N#CCC(=O)NNC(=S)Nc1ccccc1C(F)(F)F was read as TAAR1 antag -3, V1R ag counter 1, OXTR ag 1, OXTR potentiator -2 and TAAR1 agonist 13.
For Cn1c(/C(C#N)=C(\O)CN2CCN(Cc3ccccc3)CC2)nc2ccccc21 the results were TAAR1 antag -22, V1R ag counter 1, OXTR ag -1, OXTR potentiator -6 and TAAR1 agonist 2.
COC(=O)Cn1c(=NC(=O)c2cccc(OC)c2)sc2cc(OC)ccc21 was read as TAAR1 antag 49*, V1R ag counter 0, OXTR ag -1, OXTR potentiator -2 and TAAR1 agonist 6.
`Cc1ccc(C(C)C)c2c1C(c1ccc3c(c1)OCO3)CC(=O)O2` (centres undefined) gave TAAR1 antag 45 and TAAR1 agonist 47*.
